“Also recorded” adds a separate entry of the source. Read-outs that look alike come from different tables or passages of the source.
Columns and labels:
[1] = system: QTcF interval in healthy subjects; test: Thorough QT study, continuous Holter monitoring, time-matched ΔΔQTcF; assay type: in vivo, human; settings: for time of maximum effect of ΔΔQTcF: after dosing on day 2
Procedure, shortened: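 3-period crossover: test compound 150 mg orally every 12 h ×3, placebo, or single 400-mg fluoroquinolone positive control; ≥21-day washouts. Continuous 12-lead 1000-Hz Holter; day −1 24-h baseline. Triplicate ECGs extracted 0.5–24 h after day-2 dose, lead II, blinded central reader; QT Fridericia-corrected; time-matched placebo-subtracted change (ΔΔQTcF) by repeated-measures ANCOVA with 90% CIs; concentration relation via linear mixed-effects model.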

[2] = Plasma cabotegravir pharmacokinetics after third dose; assay type: in vivo; settings: human, po, 150 mg; for AUC(0-t) / Tmax: oral 150 mg every 12 hours × 3 doses; for Tmax: median (range)
Procedure, shortened: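 Healthy adults took oral test compound 150 mg (5 × 30-mg tablets) every 12 h for 3 doses, fasting ≥6 h before and 4 h after the third dose. Plasma was sampled predose and 0.5–24 h after the day-2 dose. Samples were protein-precipitated and run on HPLC-MS/MS (TurboIonSpray, MRM), range 25–25 000 ng/mL. Noncompartmental analysis gave Cmax, Tmax, AUC0–12 and AUC0–24.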

[3] = system: healthy subjects; test: Safety assessments; assay type: in vivo, human; settings: for Alanine aminotransferase increased / Any adverse event / Blood creatine phosphokinase increased / Dermatitis contact / Headache / Nausea: safety population
Procedure, shortened: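 Healthy adults aged 18–55 were crossed over between test compound (150 mg every 12 h ×3), placebo and a positive control, with ≥21-day washouts. Monitoring ran throughout and covered adverse events, laboratory tests, vital signs and physical examinations. Semisupine 12-lead safety ECGs were taken at 0, 3, 12 and 15 h on day 1, at 0 and 3 h on day 2, and at 24 h on day 3. Summaries were descriptive.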

[4] = Drug exposure in monkey cardiovascular study; assay type: in vivo; settings: 1000 mg/kg in monkeys vs 150 mg every 12 hours × 3 doses in humans
[5] = Previous single-dose cabotegravir 150 mg pharmacokinetic study; assay type: in vivo, human
[6] = system: hERG channel; settings: 5.28 μM [2.14 μg/mL]; HEK 293 cells; nonclinical studies; cited from earlier work
[7] = system: unrestrained male monkeys; settings: nonclinical study, cited from earlier work
[8] = monkeys, 1000 mg/kg; nonclinical study; cited from earlier work
[9] = system: QTcF in clinical study subjects; settings: 8 phase 1/2a studies, n = 245 subjects, cited from earlier work
[10] = cited from earlier work
[11] = system: HIV-1; settings: oral cabotegravir, early clinical studies; cited from earlier work
[12] = system: UGT1A1, UGT1A9; settings: to inactive glucuronide metabolites; cited from earlier work
[13] = system: UGT and cytochrome P450 (CYP) enzymes; settings: in vitro; cited from earlier work
[14] = single dose 150 mg; ref unpublished data; cited from earlier work
[15] = cited from earlier work; remark: listed apart in the source
[16] = system: QTc in healthy subjects; settings: randomized, placebo-controlled study of 20 healthy subjects; cited from earlier work
[17] = system: cardiac repolarization; settings: prior studies; cited from earlier work
[18] = cabotegravir 150 mg every 12 hours × 3 doses
[19] = linear mixed-effects PK/pharmacodynamic model
[20] = supratherapeutic dose, 150 mg every 12 hours × 3 doses
[21] = 150 mg every 12 hours × 3 doses
[22] = single dose 150 mg, extrapolation from 30-mg data
[23] = single dose 1000 mg/kg, within the first 2 hours of dosing

What does the source list for `C[C@H]1CO[C@@H]2Cn3cc(C(=O)NCc4ccc(F)cc4F)c(=O)c(O)c3C(=O)N12` [Cabotegravir]?
time of maximum effect of ΔΔQTcF [1]: 8 h; point estimate for ΔΔQTcF at any point [1, 18]: ≤ 5 milliseconds; subjects with QTcF value > 450 milliseconds [1, 18]: not associated with any instances; subjects with changes from baseline in QTcF of >30 milliseconds [1, 18]: none of the subjects; ΔΔQTcF, mean ± SE ([1]; cabotegravir 150 mg every 12 hours × 3 doses minus placebo, 1 h): -0.37 ± 1.74 ms; ΔΔQTcF, mean ± SE ([1]; cabotegravir 150 mg every 12 hours × 3 doses minus placebo, 2 h): 0.44 ± 1.83 ms; ΔΔQTcF, mean ± SE ([1]; cabotegravir 150 mg every 12 hours × 3 doses minus placebo, 3 h): -0.62 ± 1.69 ms; ΔΔQTcF, mean ± SE ([1]; cabotegravir 150 mg every 12 hours × 3 doses minus placebo, 4 h): -0.37 ± 1.53 ms; ΔΔQTcF, mean ± SE ([1]; cabotegravir 150 mg every 12 hours × 3 doses minus placebo, 6.5 h): 0.50 ± 1.63 ms; ΔΔQTcF, mean ± SE ([1]; cabotegravir 150 mg every 12 hours × 3 doses minus placebo, 12 h): -0.34 ± 1.66 ms; ΔΔQTcF, mean ± SE ([1]; cabotegravir 150 mg every 12 hours × 3 doses minus placebo, 24 h): 1.13 ± 2.05 ms; upper limits of 2-sided 90% confidence intervals for ΔΔQTcF ([1]; cabotegravir 150 mg every 12 hours × 3 doses, all time points): < 10 milliseconds; subjects with QTcF value > 450 milliseconds ([1]; cabotegravir 150 mg every 12 hours × 3 doses, listed as cabotegravir): No subject; mean estimated intercept, ΔΔQTcF vs time-matched cabotegravir concentration [1, 19]: 1.382 milliseconds; relationship between cabotegravir plasma concentrations and ΔΔQTcF [1, 19]: no relationship; also recorded: no discernable concentration effect; effect on cardiac repolarization [1, 20]: no effect on cardiac repolarization; AUC(0-t) ([2]; both, AUC0–12, geometric mean (CV,%) [90%CI], all subjects (n = 40)): 217 µg·h/mL; AUC(0-t) ([2]; both, AUC0–24, geometric mean (CV,%) [90%CI], all subjects (n = 40)): 386 µg·h/mL; Tmax ([2]; both, all subjects (n = 40)): ~2 h; Cmax ([2]; female): 25.1 µg/mL; AUC(0-t) ([2]; female, AUC0–12, geometric mean (CV,%) [90%CI], women (n = 9)): 234 µg·h/mL; AUC(0-t) ([2]; female, AUC0–24, geometric mean (CV,%) [90%CI], women (n = 9)): 409 µg·h/mL; Tmax ([2]; female, women (n = 9)): 2 h; Cmax ([2]; male): 21.9 µg/mL; AUC(0-t) ([2]; male, AUC0–12, geometric mean (CV,%) [90%CI], men (n = 31)): 213 µg·h/mL; AUC(0-t) ([2]; male, AUC0–24, geometric mean (CV,%) [90%CI], men (n = 31)): 380 µg·h/mL; Tmax ([2]; male, men (n = 31)): 2 h; clinical laboratory values, vital signs, or safety ECG results [3, 21]: No clinically significant trends; serious or grade 3 or 4 adverse events [3, 21]: no serious or grade 3 or 4 adverse events; Alanine aminotransferase increased ([3]; cabotegravir 150 mg (n = 40)): 1 (3) n (%); Any adverse event ([3]; cabotegravir 150 mg (n = 40)): 13 (33) n (%); Blood creatine phosphokinase increased ([3]; cabotegravir 150 mg (n = 40)): 0 n (%); Dermatitis contact ([3]; cabotegravir 150 mg (n = 40)): 6 (15) n (%); Headache ([3]; cabotegravir 150 mg (n = 40)): 1 (3) n (%); Nausea ([3]; cabotegravir 150 mg (n = 40)): 0 n (%); Dermatitis contact ([3]; cabotegravir 150 mg (n = 40), listed as cabotegravir): 6 n (%); tolerability [3, 20]: well tolerated; drug exposure (Cmax) in monkeys relative to present study [4]: 3 fold; geometric mean Cmax higher than after repeat 30 mg once daily ([5]; single dose 150 mg vs 30 mg once daily in HIV-infected subjects): 39%; predicted AUC0–∞ [5, 22]: 870 µg·h/mL; predicted Cmax [5, 22]: 21.2 µg/mL; effects on hERG channel tail current [6]: no different than those observed with vehicle; ECG waveform or interval changes ([7]; single dose 1000 mg/kg): no electrocardiogram (ECG) waveform or interval changes; transient increase in heart rate [7, 23]: ~20%; transient increase in mean arterial pressure [7, 23]: ~6%; cardiovascular effects ([7]; single doses of 8 and 25 mg/kg): no effects; Cmax [8]: 67.0 µg/mL; overall mean difference in QTcF change from baseline between cabotegravir and placebo ([9]; 2540 postdose ECGs): –2.9 milliseconds; subjects with QTcF ≥ 480 milliseconds or change from baseline in QTcF of >60 milliseconds [9]: no subject; dose proportionality of pharmacokinetics ([10]; 10 to 60 mg, previous work): dose‐proportional manner from 10 to 30 mg, but in a less than proportional manner from 30 to 60 mg; plasma half-life ([10]; oral cabotegravir): 40 h; dose proportionality of AUC(0–t), Cmax, Cτ, and Cmin ([10]; repeated administration for 14 days): Dose‐proportional increases; antiretroviral activity [11]: potent antiretroviral activity; tolerability [11]: generally well tolerated; metabolic pathway [12]: metabolized via UDP‐glucuronosyltransferase (UGT) 1A1, with a secondary contribution from UGT1A9; inhibition or induction of UGT and cytochrome P450 (CYP) enzymes [13]: has not been shown to inhibit or induce; geometric mean Cmax [14]: 10.4 µg/mL; geometric mean plasma AUC0–∞ [14]: 418 µg·h/mL; median time to Cmax (Tmax) [14]: 2.5 h; Cmax at steady state ([15]; clinically therapeutic dose 30 mg once daily): 7.5 µg/mL; Cmax ([15]; repeat administration of 30 mg once daily in HIV-infected subjects): 7.49 µg/mL

What does the source list for `COc1c(N2C[C@@H]3CCCN[C@@H]3C2)c(F)cc2c(=O)c(C(=O)O)cn(C3CC3)c12` [Moxifloxacin, moxifloxacin, reference compound]?
time of maximum effect of ΔΔQTcF [1]: 8 h; ΔΔQTcF, mean ± SE ([1]; moxifloxacin 400 mg single dose minus placebo, 0.5 h): 5.40 ± 2.05 ms; ΔΔQTcF, mean ± SE ([1]; moxifloxacin 400 mg single dose minus placebo, 1 h): 8.75 ± 1.79 ms; ΔΔQTcF, mean ± SE ([1]; moxifloxacin 400 mg single dose minus placebo, 2 h): 11.67 ± 1.88 ms; ΔΔQTcF, mean ± SE ([1]; moxifloxacin 400 mg single dose minus placebo, 3 h): 10.49 ± 1.73 ms; ΔΔQTcF, mean ± SE ([1]; moxifloxacin 400 mg single dose minus placebo, 4 h): 11.81 ± 1.57 ms; ΔΔQTcF, mean ± SE ([1]; moxifloxacin 400 mg single dose minus placebo, 6.5 h): 10.08 ± 1.68 ms; ΔΔQTcF, mean ± SE ([1]; moxifloxacin 400 mg single dose minus placebo, 8 h (maximum observed)): 13.03 ± 1.63 ms; ΔΔQTcF, mean ± SE ([1]; moxifloxacin 400 mg single dose minus placebo, 12 h): 7.79 ± 1.69 ms; ΔΔQTcF, mean ± SE ([1]; moxifloxacin 400 mg single dose minus placebo, 24 h): 6.53 ± 2.10 ms; lower limit of the 90%CI for ΔΔQTcF ([1]; moxifloxacin 400 mg, at several times): > 5 millisecond; Alanine aminotransferase increased ([3]; moxifloxacin 400 mg (n = 36)): 0 n (%); Any adverse event ([3]; moxifloxacin 400 mg (n = 36)): 12 (33) n (%); Blood creatine phosphokinase increased ([3]; moxifloxacin 400 mg (n = 36)): 1 (3) n (%); Dermatitis contact ([3]; moxifloxacin 400 mg (n = 36)): 2 (6) n (%); Headache ([3]; moxifloxacin 400 mg (n = 36)): 2 (6) n (%); Nausea ([3]; moxifloxacin 400 mg (n = 36)): 2 (6) n (%); Dermatitis contact ([3]; moxifloxacin 400 mg (n = 36), listed as moxifloxacin): 2 n (%); time of first peak of placebo-adjusted QTcF change from baseline [16]: 4 h; time of second increase in QTc [16]: 8 h

For `C[C@@H]1CCO[C@H]2Cn3cc(C(=O)NCc4ccc(F)cc4F)c(=O)c(O)c3C(=O)N12` [dolutegravir], which “effect on cardiac repolarization” value [17] is on record?
Its value is “do not affect cardiac repolarization”.
